Values after ≈ are worked out from the molar mass of the structure shown.
Key:
Type in all cases: functional
Escherichia coli [1] = assay: Antibacterial activity against AmpC-producing Escherichia coli assessed as resistant isolates by broth microdilution method
In short: (§1)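 ICU clinical E. coli isolates, with ESBL or acquired AmpC genotype confirmed (AmpC families by multiplex PCR and sequencing), were stored at −80°C in skim milk and subcultured twice from frozen stock. MICs were determined in triplicate by CLSI broth microdilution. The panel included ampicillin, piperacillin-tazobactam, ceftriaxone, cefepime, cefoxitin, gentamicin, fluoroquinolones, carbapenems, doxycycline, tigecycline and trimethoprim-sulfamethoxazole.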

Escherichia coli [2] = assay: Antibacterial activity against AmpC-producing Escherichia coli isolate by broth microdilution method
In short: (§2)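 Clinical E. coli isolates from Canadian ICUs (CAN-ICU), one per patient and site, genotypically confirmed ESBL or acquired AmpC producers. AmpC groups (EBC, DHA, FOX, CIT) were typed by multiplex PCR and sequencing. Isolates were stored at −80°C in skim milk and subcultured twice from frozen stock. MICs were determined in triplicate by CLSI broth microdilution.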

Escherichia coli [3] = assay: Antibacterial activity against ESBL-producing Escherichia coli isolate by broth microdilution method; in short: as §2
Escherichia coli [4] = assay: Antibacterial activity against AmpC-producing Escherichia coli assessed as sensitive isolates by broth microdilution method; in short: as §2
Escherichia coli [5] = assay: Antibacterial activity against ESBL-producing Escherichia coli assessed as resistant isolates by broth microdilution method; in short: as §1
Escherichia coli [6] = assay: Antibacterial activity against ESBL-producing Escherichia coli assessed as sensitive isolates by broth microdilution method; in short: as §2
Escherichia coli [7] = assay: Antibacterial activity against AmpC-producing Escherichia coli assessed as sensitive isolates by broth microdilution method in presence of Tazobactam; in short: as §2
Escherichia coli [8] = assay: Antibacterial activity against ESBL-producing Escherichia coli assessed as resistant isolates by broth microdilution method in presence of Tazobactam; in short: as §1
Escherichia coli [9] = assay: Antibacterial activity against ESBL-producing Escherichia coli isolate by broth microdilution method in presence of Tazobactam; in short: as §2
Escherichia coli [10] = assay: Antibacterial activity against ESBL-producing Escherichia coli assessed as sensitive isolates by broth microdilution method in presence of Tazobactam; in short: as §2
Escherichia coli [11] = assay: Antibacterial activity against AmpC-producing Escherichia coli isolate by broth microdilution method in presence of Tazobactam; in short: as §2

Row | Compound | Activity (Escherichia coli [1]) [%] | MIC50 (Escherichia coli [2]) [µg/mL] | MIC90 (Escherichia coli [2]) [µg/mL] | MIC50 (Escherichia coli [3]) [µg/mL] | MIC90 (Escherichia coli [3]) [µg/mL] | Activity (Escherichia coli [4]) [%] | Activity (Escherichia coli [5]) [%] | Activity (Escherichia coli [6]) [%] | MIC (Escherichia coli [2]) [µg/mL] | MIC (Escherichia coli [3]) [µg/mL] | Activity (Escherichia coli [7]) [%] | Activity (Escherichia coli [8]) [%] | MIC50 (Escherichia coli [9]) [µg/mL] | MIC90 (Escherichia coli [9]) [µg/mL] | Activity (Escherichia coli [10]) [%] | MIC50 (Escherichia coli [11]) [µg/mL] | MIC90 (Escherichia coli [11]) [µg/mL]
1 | C[C@H]1c2cccc(O)c2C(=O)C2=C(O)[C@]3(O)C(=O)C(C(N)=O)=C(O)[C@@H](N(C)C)[C@@H]3[C@@H](O)[C@@H]21.O [DOXYCYCLINE] | 18.5 | 2 | 64 | 4 | 64 | 66.7 | 33.3 | 61.1 |  |  |  |  |  |  |  |  | 
2 | CN(C)c1cc(NC(=O)CNC(C)(C)C)c(O)c2c1C[C@H]1C[C@H]3[C@H](N(C)C)C(O)=C(C(N)=O)C(=O)[C@@]3(O)C(O)=C1C2=O [TIGECYCLINE] |  | 0.25 (≈ 0.427 µM) | 0.5 (≈ 0.854 µM) | 0.5 (≈ 0.854 µM) | 1 (≈ 1.71 µM) | 100 |  | 100 |  |  |  |  |  |  |  |  | 
3 | C[C@@H](O)[C@H]1C(=O)N2C(C(=O)O)=C(S[C@@H]3CN[C@H](C(=O)N(C)C)C3)[C@H](C)[C@H]12 [MEROPENEM] |  | ≤ 0.12 | ≤ 0.12 | ≤ 0.12 | ≤ 0.12 | 100 |  | 100 | ≤ 0.12 | ≤ 0.12 |  |  |  |  |  |  | 
4 | CO[C@@]1(NC(=O)Cc2cccs2)C(=O)N2C(C(=O)O)=C(COC(N)=O)CS[C@@H]21 [CEFOXITIN] | 100 | 256 (≈ 599 µM) | > 256 | 8 (≈ 18.7 µM) | 32 (≈ 74.9 µM) |  | 16.7 | 61.1 |  |  |  |  |  |  |  |  | 
5 | CC1(C)S[C@@H]2[C@H](NC(=O)[C@H](N)c3ccccc3)C(=O)N2[C@H]1C(=O)O [AMPICILLIN] | 100 | > 256 | > 256 | > 256 | > 256 |  | 100 |  | > 256 | > 256 |  |  |  |  |  |  | 
6 | GENTAMICIN | 3.7 | < 0.25 | 8 | 1 | 16 | 88.9 | 27.8 | 66.7 |  |  |  |  |  |  |  |  | 
7 | CO/N=C(\C(=O)N[C@@H]1C(=O)N2C(C(=O)[O-])=C(C[N+]3(C)CCCC3)CS[C@H]12)c1csc(N)n1 [CEFEPIME] |  | ≤ 1 | ≤ 1 | 8 (≈ 16.6 µM) | 32 (≈ 66.6 µM) | 100 | 11.1 | 50 | ≤ 1 |  |  |  |  |  |  |  | 
8 | C[C@H]1COc2c(N3CCN(C)CC3)c(F)cc3c(=O)c(C(=O)O)cn1c23.C[C@H]1COc2c(N3CCN(C)CC3)c(F)cc3c(=O)c(C(=O)O)cn1c23.O [LEVOFLOXACIN] | 26.6 | ≤ 0.06 | 16 | 16 | 32 | 88.9 | 83.3 | 16.7 |  |  |  |  |  |  |  |  | 
9 | C[C@@H](O)[C@H]1C(=O)N2C(C(=O)O)=C(S[C@@H]3CN[C@H](C(=O)Nc4cccc(C(=O)O)c4)C3)[C@H](C)[C@H]12 [ERTAPENEM] |  | 0.12 (≈ 0.252 µM) | 0.5 (≈ 1.05 µM) | 0.12 (≈ 0.252 µM) | 0.25 (≈ 0.526 µM) | 100 |  | 100 |  |  |  |  |  |  |  |  | 
10 | CCN1CCN(C(=O)N[C@@H](C(=O)N[C@@H]2C(=O)N3[C@@H]2SC(C)(C)[C@@H]3C(=O)O)c2ccccc2)C(=O)C1=O [PIPERACILLIN] |  |  |  |  |  |  |  |  |  |  | 100 | 5.6 | 2 | 8 | 94.4 | 2 | 8
11 | CO/N=C(\C(=O)N[C@@H]1C(=O)N2C(C(=O)O)=C(CSc3nc(=O)c(O)nn3C)CS[C@H]12)c1csc(N)n1 [CEFTRIAXONE] | 11.1 | 16 (≈ 28.9 µM) | 64 (≈ 115 µM) | 128 (≈ 231 µM) | > 256 | 44.4 | 83.3 | 5.6 |  |  |  |  |  |  |  |  | 
12 | O=C(O)c1cn(C2CC2)c2cc(N3CCNCC3)c(F)cc2c1=O [CIPROFLOXACIN] | 11.1 | ≤ 0.06 | > 16 | > 16 | > 16 | 85.2 | 83.3 | 16.7 |  |  |  |  |  |  |  |  | 

From ChEMBL document CHEMBL1275413, “Comparison of antimicrobial resistance profiles among extended-spectrum-beta-lactamase-producing and acquired AmpC beta-lactamase-producing Escherichia coli isolates from Canadian intensive care units” (2008)
